Experimental data from ChEMBL document CHEMBL1926611, “Synthesis and biological evaluation of 4-[3-chloro-4-(3-fluorobenzyloxy)anilino]-6-(3-substituted-phenoxy)pyrimidines as dual EGFR/ErbB-2 kinase inhibitors” (Bioorg Med Chem, 2012).

Experiments:
[1] = molecular target: Epidermal growth factor receptor (Homo sapiens, UniProt P00533); assay: Inhibition of human EGFR preincubated 2 hrs prior addition of ATP by HTRF assay
[2] = molecular target: Receptor tyrosine-protein kinase erbB-2 (Homo sapiens, UniProt P04626); assay: Inhibition of human ErbB2 preincubated for 2 hrs prior addition of ATP by HTRF assay
Method in brief: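 Wild-type ErbB-2(676–1255) was used in an HTRF KinEASE-TK format. Kinase, substrate peptide and inhibitor were combined, and ATP started the reaction. Detection used Eu-cryptate anti-phosphotyrosine antibody plus XL665-streptavidin, with time-resolved FRET read after 320 excitation. The emission ratio across ten concentrations (0.01–10,000 nM, including no inhibitor) gave IC50, with duplicate reactions and ≥2 independent determinations.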

A-431 = assay: Cytotoxicity against human A431 cells overexpressing EGFR after 72 hrs by MTT assay; conditions: A-431, 72 h
SK-OV-3 = assay: Cytotoxicity against human SKOV3 cells overexpressing ErbB2 after 72 hrs by MTT assay; conditions: SK-OV-3, 72 h

Sequence of Epidermal growth factor receptor (P00533 whole entry): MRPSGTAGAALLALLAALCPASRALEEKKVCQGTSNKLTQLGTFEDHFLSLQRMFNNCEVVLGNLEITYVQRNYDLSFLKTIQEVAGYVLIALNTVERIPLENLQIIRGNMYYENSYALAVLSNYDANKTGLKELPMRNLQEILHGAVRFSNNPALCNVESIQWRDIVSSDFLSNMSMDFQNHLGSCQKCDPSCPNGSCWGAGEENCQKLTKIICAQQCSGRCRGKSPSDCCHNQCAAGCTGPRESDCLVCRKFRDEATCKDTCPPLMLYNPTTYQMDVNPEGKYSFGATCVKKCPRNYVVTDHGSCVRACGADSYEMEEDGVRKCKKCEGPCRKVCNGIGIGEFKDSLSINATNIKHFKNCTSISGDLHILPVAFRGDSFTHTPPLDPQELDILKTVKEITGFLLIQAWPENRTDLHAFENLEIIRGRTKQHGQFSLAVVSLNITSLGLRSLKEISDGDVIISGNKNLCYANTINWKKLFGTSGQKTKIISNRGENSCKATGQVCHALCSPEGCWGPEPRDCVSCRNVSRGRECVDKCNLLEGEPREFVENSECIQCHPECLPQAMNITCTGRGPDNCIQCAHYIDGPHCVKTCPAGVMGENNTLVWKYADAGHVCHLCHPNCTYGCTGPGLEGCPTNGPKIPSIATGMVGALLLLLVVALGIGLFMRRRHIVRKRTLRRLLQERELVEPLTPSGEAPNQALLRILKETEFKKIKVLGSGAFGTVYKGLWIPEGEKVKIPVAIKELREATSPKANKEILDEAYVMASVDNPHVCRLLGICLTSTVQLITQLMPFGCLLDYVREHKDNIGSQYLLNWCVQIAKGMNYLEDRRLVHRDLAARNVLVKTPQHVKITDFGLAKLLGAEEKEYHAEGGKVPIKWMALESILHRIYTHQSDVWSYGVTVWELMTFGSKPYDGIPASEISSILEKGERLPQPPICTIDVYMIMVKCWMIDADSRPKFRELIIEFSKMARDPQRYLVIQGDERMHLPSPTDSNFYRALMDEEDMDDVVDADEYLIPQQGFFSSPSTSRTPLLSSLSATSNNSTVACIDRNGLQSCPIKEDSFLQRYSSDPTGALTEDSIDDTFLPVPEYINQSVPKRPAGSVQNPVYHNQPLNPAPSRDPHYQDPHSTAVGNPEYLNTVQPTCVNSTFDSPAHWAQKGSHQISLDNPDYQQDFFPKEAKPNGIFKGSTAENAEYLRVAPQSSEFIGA
Sequence of Receptor tyrosine-protein kinase erbB-2 (P04626 whole entry): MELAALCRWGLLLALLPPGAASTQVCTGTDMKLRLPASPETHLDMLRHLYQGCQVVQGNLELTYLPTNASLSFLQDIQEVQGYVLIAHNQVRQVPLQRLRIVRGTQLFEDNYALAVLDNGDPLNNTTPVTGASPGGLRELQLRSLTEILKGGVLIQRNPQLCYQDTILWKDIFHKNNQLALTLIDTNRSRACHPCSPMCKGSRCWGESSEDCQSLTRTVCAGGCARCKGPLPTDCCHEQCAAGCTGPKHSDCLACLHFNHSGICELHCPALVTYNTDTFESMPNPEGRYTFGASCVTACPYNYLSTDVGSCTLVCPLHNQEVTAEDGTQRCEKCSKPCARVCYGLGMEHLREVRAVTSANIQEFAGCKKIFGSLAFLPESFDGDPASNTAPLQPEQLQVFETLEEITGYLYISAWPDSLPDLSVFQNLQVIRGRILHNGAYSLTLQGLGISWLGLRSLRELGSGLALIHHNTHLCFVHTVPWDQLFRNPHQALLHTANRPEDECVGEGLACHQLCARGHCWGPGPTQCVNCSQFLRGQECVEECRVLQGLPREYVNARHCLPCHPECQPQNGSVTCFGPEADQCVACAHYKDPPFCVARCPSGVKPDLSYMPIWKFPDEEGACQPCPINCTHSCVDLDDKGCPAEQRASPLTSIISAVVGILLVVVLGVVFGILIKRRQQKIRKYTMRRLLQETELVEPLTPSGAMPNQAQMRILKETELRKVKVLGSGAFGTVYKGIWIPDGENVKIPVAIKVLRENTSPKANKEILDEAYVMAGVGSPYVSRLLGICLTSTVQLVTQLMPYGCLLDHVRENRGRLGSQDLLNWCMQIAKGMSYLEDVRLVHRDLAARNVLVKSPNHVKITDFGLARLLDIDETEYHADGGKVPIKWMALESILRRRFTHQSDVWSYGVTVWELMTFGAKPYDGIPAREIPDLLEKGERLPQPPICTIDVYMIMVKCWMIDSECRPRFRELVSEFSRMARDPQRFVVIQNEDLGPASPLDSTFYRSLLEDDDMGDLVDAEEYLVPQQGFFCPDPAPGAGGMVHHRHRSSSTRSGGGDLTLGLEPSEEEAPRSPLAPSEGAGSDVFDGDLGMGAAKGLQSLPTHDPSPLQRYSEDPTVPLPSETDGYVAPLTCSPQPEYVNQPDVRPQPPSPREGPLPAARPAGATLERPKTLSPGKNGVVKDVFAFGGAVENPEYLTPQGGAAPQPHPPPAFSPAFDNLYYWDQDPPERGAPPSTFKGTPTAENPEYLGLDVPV

SMILES | IC50 [1] [nM] | IC50 [2] [nM] | IC50 (A-431) [µM] | IC50 (SK-OV-3) [µM]
O=C(Nc1cccc(Oc2cc(Nc3ccc(OCc4cccc(F)c4)c(Cl)c3)ncn2)c1)c1ccc([N+](=O)[O-])cc1 | > 10000 | > 10000 | 6.72 | 10.2
CCOC(=O)CNc1cccc(Oc2cc(Nc3ccc(OCc4cccc(F)c4)c(Cl)c3)ncn2)c1 |  | 219 |  | 9.18
O=C(/C=C/c1ccccc1)Nc1cccc(Oc2cc(Nc3ccc(OCc4cccc(F)c4)c(Cl)c3)ncn2)c1 | 1670 | 3740 | 11.2 | 20.7
O=C(/C=C/c1ccc(F)cc1)Nc1cccc(Oc2cc(Nc3ccc(OCc4cccc(F)c4)c(Cl)c3)ncn2)c1 | 821 | 1290 | 18.1 | > 30
COc1ccc(OCC(=O)Nc2cccc(Oc3cc(Nc4ccc(OCc5cccc(F)c5)c(Cl)c4)ncn3)c2)cc1OC | > 10000 | > 10000 | 6.42 | 
O=[N+]([O-])c1cccc(Oc2cc(Nc3ccc(OCc4cccc(F)c4)c(Cl)c3)ncn2)c1 | 1200 | 2420 | 10.4 | > 30
Nc1cc(Nc2cccc(Oc3cc(Nc4ccc(OCc5cccc(F)c5)c(Cl)c4)ncn3)c2)ncn1 | 61 | 42 | 4.24 | 0.71
Fc1cccc(COc2ccc(Nc3cc(Oc4cccc(NCc5ccccc5)c4)ncn3)cc2Cl)c1 | > 10000 | > 10000 | 3.11 | 17.9
C=CC(=O)Nc1cccc(Oc2cc(Nc3ccc(OCc4cccc(F)c4)c(Cl)c3)ncn2)c1 | 37 | 29 | 3.25 | 0.89
CS(=O)(=O)CCNCc1ccc(-c2ccc3ncnc(Nc4ccc(OCc5cccc(F)c5)c(Cl)c4)c3c2)o1 [LAPATINIB] |  |  |  | 2.99
CC(=O)Nc1cccc(Oc2cc(Nc3ccc(OCc4cccc(F)c4)c(Cl)c3)ncn2)c1 | 108 | 135 | 12 | 3.95
O=C(COc1cc(F)c(F)c(F)c1)Nc1cccc(Oc2cc(Nc3ccc(OCc4cccc(F)c4)c(Cl)c3)ncn2)c1 | 721 | 2140 | 13.2 | > 30
N#CCC(=O)Nc1cccc(Oc2cc(Nc3ccc(OCc4cccc(F)c4)c(Cl)c3)ncn2)c1 | 48 | 38 | 5.17 | 8.42
O=C(COc1ccccc1)Nc1cccc(Oc2cc(Nc3ccc(OCc4cccc(F)c4)c(Cl)c3)ncn2)c1 | 65 | 79 | 14.9 | 9.1
COc1ccc(/C=C/C(=O)Nc2cccc(Oc3cc(Nc4ccc(OCc5cccc(F)c5)c(Cl)c4)ncn3)c2)cc1OC | 523 | 1230 | > 20 | > 30
Nc1cccc(Oc2cc(Nc3ccc(OCc4cccc(F)c4)c(Cl)c3)ncn2)c1 | 473 | 559 | 8.92 | 12.2
CCOC(=O)/C=C/C(=O)Nc1cccc(Oc2cc(Nc3ccc(OCc4cccc(F)c4)c(Cl)c3)ncn2)c1 | 129 | 196 | 7 | 1.29
O=C(Cc1cc(F)c(F)cc1F)Nc1cccc(Oc2cc(Nc3ccc(OCc4cccc(F)c4)c(Cl)c3)ncn2)c1 | 627 | 834 | 9.29 | 26.1
